Key:
[1] = target: T1, Angiotensin II receptor (AT-1) type-1 (Rattus norvegicus, UniProt P29089+P25095); experiment: In vitro inhibition of specific binding of [125 I] A II to rat liver membrane.
T1 sequence (P29089 whole entry): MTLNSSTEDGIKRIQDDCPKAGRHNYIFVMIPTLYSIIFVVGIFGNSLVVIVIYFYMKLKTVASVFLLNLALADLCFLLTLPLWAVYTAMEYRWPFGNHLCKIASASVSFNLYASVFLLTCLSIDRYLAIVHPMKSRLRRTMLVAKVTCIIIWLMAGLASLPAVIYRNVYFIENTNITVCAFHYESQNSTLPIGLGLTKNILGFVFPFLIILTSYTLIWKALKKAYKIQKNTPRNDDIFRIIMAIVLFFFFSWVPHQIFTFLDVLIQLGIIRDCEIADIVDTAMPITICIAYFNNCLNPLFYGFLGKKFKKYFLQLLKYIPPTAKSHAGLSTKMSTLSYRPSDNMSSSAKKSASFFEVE
T1 sequence (P25095 whole entry): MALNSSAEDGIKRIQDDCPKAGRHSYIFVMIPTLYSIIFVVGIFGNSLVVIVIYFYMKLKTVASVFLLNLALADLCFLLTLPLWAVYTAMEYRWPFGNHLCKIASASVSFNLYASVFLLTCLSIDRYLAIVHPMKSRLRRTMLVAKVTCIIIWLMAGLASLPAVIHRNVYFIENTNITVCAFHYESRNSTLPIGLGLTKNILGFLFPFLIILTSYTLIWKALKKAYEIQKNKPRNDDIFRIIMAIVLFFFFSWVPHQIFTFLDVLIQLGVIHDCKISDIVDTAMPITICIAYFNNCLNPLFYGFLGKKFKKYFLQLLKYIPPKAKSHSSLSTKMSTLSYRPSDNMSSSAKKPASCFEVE
Procedure, shortened: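 Rat liver membrane preparation (AT1 sites), diluted in kit buffer. Nonspecific binding defined with 10⁻⁴ M A II, standard curve 10⁻¹⁰–10⁻⁷ M. Reaction stopped with saline and glass-fiber filtration, then gamma counting.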

Rattus norvegicus = experiment: Maximum percent change in A II supported mean arterial pressure 60 minutes following 3 mg/kg i.d. administration.; assay type: functional; settings: Artery, intraduodenal, in the assay text read “at the time of maximum effect following” for “60 minutes following”, read-out: Inhibition
Procedure, shortened: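 Anesthetized rats, ganglion blocked with mecamylamine 3 mg/kg iv, under A II infusion until pressure stabilized. Agent suspended in methyl cellulose and given 3 mg/kg through a duodenal cannula (1 mL/kg). MAP followed for 240 min. Fall expressed as percent of the A II-supported pressure. Maximum change and its time recorded, n = 3. Adjusted AUC between control and treated MAP/time curves.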

[2] = Partition coefficient (logP); assay type: physicochemical; settings: octanol/water
[3] = Partition coefficient (logD) (octanol/0.01 N K2HPO4); assay type: physicochemical
Procedure, shortened: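 Distribution coefficient measured between octanol and pH 7.4 phosphate buffer.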

IC50 [1] [nM] | logP [2] | logD [3] | Compound | maximum percent change in A II-supported mean arterial pressure at 3 mg/kg (Rattus norvegicus) [%]
1.3 | – | – | CCc1nc(C)c2c(n1)N(Cc1ccc(-c3ccccc3-c3nn[nH]n3)cc1)C(=O)CC2 | -76
85 | – | – | Cc1nc(C)c2c(n1)N(Cc1ccc(-c3ccccc3C(=O)[O-])cc1)C(=O)CC2.[K+] | -36
1.8 | 4.45 | – | CCCc1nc(C)nc2c1CCC(=O)N2Cc1ccc(-c2ccccc2-c2nn[nH]n2)cc1 | -86
2.3 | 3.92 | – | CCc1nc(C)nc2c1CCC(=O)N2Cc1ccc(-c2ccccc2-c2nn[nH]n2)cc1 | -104
170 | – | – | Cc1nc(C)c2c(n1)N(Cc1ccc(-c3ccccc3-c3nn[nH]n3)cc1)CCC2 | -20
1.35 | – | – | CCCc1nc(C)c2c(n1)N(Cc1ccc(-c3ccccc3-c3nn[nH]n3)cc1)C(=O)CC2 | -58
13 | 4.32 | 1.41 | Cc1nc(C(C)C)c2c(n1)N(Cc1ccc(-c3ccccc3-c3nn[nH]n3)cc1)C(=O)CC2 | -44
285 | – | – | Cc1nc(CO)nc2c1CCC(=O)N2Cc1ccc(-c2ccccc2-c2nn[nH]n2)cc1 | -30
24.3 | – | – | Cc1nc(C)c2c(n1)N(Cc1ccc(-c3ccccc3-c3nn[nH]n3)nc1)C(=O)CC2 | -16
3.2 | 3.91 | – | Cc1nc(C)c2c(n1)N(Cc1ccc(-c3ccccc3-c3nn[nH]n3)cc1)C(=O)C(C)C2 (stereo not drawn) | -63
24.6 | – | – | Cc1nc2c(c(C(F)(F)F)n1)CCC(=O)N2Cc1ccc(-c2ccccc2-c2nn[nH]n2)cc1 | -68
2.2 | – | – | Cc1nc(C(C)C)nc2c1CCC(=O)N2Cc1ccc(-c2ccccc2-c2nn[nH]n2)cc1 | -40
94.9 | – | – | Cc1nc2c(c(C(F)(F)F)n1)CCC(=O)N2Cc1ccc(-c2ccccc2-c2nn[nH]n2)nc1 | -41
50.7 | – | – | Cc1nc(C=O)c2c(n1)N(Cc1ccc(-c3ccccc3-c3nn[nH]n3)cc1)C(=O)CC2 | –
49.4 | – | – | Cc1nc(C)c2c(n1)N(Cc1ccc(-c3ccccc3-c3nn[nH]n3)cn1)C(=O)CC2 | -34
3 | 4.43 | 1.21 | Cc1nc(C)c2c(n1)N(Cc1ccc(-c3ccccc3-c3nn[nH]n3)cc1)C(=O)C(C)(C)C2 | -66
– | – | – | CCCCc1nc(Cl)c(CO)n1Cc1ccc(-c2ccccc2-c2nnn[nH]2)cc1 [LOSARTAN] | -72
5.2 | 3.39 | 0.49 | Cc1nc(C)c2c(n1)N(Cc1ccc(-c3ccccc3-c3nnn[nH]3)cc1)C(=O)CC2 [TASOSARTAN] | -97
